The list is not random: actives were taken first. Their share in the collection is about 1.8%.
Pyk2 oligo antag = antagonists of Pyk2 self-association, primary screen, Q293 cells, FERM NanoBiT luminescence, HTS | active compounds read low | z-score (the deposit names both 25 µM and 10 µM) | hit rate 0.83% among 99,000 | AID 1347419, 2020;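 active means Z-score of -3 or lower, scaled per plate to the spread of control and sample wells; inactive means z-score above -3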;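 further: negative z-score means lost luminescence so less FERM oligomerization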
Target sequence (Q14289 whole entry, looked up): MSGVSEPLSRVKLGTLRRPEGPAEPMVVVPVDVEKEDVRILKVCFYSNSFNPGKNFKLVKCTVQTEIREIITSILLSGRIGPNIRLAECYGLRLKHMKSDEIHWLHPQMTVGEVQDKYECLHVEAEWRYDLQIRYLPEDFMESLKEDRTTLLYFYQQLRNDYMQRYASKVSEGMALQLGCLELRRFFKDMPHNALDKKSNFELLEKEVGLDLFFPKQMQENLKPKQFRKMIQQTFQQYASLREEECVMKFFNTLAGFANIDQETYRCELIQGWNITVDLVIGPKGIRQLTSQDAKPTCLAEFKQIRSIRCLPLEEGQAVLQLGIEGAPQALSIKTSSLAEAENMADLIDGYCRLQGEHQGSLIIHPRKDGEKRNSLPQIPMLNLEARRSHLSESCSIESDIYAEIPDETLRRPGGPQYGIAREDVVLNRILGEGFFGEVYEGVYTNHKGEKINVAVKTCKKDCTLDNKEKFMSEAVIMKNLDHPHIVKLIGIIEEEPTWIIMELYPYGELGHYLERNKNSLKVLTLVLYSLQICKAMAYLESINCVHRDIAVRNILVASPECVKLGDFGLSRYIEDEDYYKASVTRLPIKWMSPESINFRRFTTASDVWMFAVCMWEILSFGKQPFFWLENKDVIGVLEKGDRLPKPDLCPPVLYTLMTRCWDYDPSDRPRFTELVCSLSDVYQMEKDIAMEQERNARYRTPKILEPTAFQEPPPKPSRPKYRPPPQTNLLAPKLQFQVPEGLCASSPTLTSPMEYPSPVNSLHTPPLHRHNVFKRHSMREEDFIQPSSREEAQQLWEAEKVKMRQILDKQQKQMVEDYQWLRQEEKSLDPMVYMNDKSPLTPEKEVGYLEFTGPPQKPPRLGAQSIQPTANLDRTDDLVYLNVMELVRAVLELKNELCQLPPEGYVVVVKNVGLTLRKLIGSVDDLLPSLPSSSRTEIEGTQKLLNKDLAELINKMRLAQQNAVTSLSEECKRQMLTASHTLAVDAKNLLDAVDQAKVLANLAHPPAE
HIV Rev-RRE inh = HIV-1 Rev-RRE binding inhibitors, primary screen, biochemical, FRET, protein-RNA interaction | P05866 | Rev peptide-RRE RNA binding | inhibition, % at 8 µM | hit rate 0.79% among 97,000 | AID 704, 2007;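 active means inhibition above the screen-wide mean plus 3 SD, cut at about 35% in these data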
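assay system = Cy5-tagged RRE RNA duplex with fluorescein-tagged Rev peptide | incubation = 5 + 15 min at 25 °C | also added = labelled Rev peptide | measure = % inhibition of FRET ratio versus controls | benchmarks = DMSO wells as 0% and neomycin B wells as 100% inhibition | measured by = FRET fluorescence readout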
LYP inh 2 = PTPN22 phosphatase inhibitors, primary screen, biochemical, DiFMUP fluorescence, 2 µM | recombinant LYP catalytic domain | hit rate 0.21% among 96,000 | Tyrosine-protein phosphatase non-receptor type 22 (Homo sapiens), Q9Y2R2 | AID 640, 2007 | inhibition, % at 2 µM;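 active means inhibition at 2 µM at or above a set limit, the screen mean plus 3 SD, cut at about 24% in these data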
PTPN22 act = LYP phosphatase activators, primary screen, biochemical, DiFMUP fluorescence, 2 µM; Tyrosine-protein phosphatase non-receptor type 22 (Homo sapiens), Q9Y2R2; recombinant LYP; 0 = plate median, 100 = signal doubled; activation, % at 2 µM; hit rate 0.11% among 96,000; AID 697, 2007;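 active means activation at 2 µM above a set limit, the mean plus 5 SD, cut at about 37% in these data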
Numbers stand for hits; [ ] = dose if it differs, or a comment.

For Cc1ccc(COn2c(-c3ccc(Cl)cc3)nc3ccc([N+](=O)[O-])cc32)cc1 the results were Pyk2 oligo antag inactive, HIV Rev-RRE inh inactive, LYP inh 2 inactive and PTPN22 act inactive.
Screening O=S(NCc1ccco1)C12CC3CC(CC(C3)C1)C2 (configuration not stated) returned Pyk2 oligo antag inactive, HIV Rev-RRE inh inactive, LYP inh 2 inactive and PTPN22 act inactive.
COc1ccc2cc3cc(C(=O)N4CCN(Cc5ccc6c(c5)OCO6)CC4)oc3nc2c1 was read as Pyk2 oligo antag inactive, HIV Rev-RRE inh inactive, LYP inh 2 26 and PTPN22 act inactive.
O=C(COC(=O)CCc1ccccc1)Nc1ncc(Cl)cc1Cl was read as Pyk2 oligo antag inactive, HIV Rev-RRE inh inactive, LYP inh 2 inactive and PTPN22 act inactive.
Screening Cc1cc(=O)[nH]c(-n2[nH]c(C)cc2=O)n1 returned Pyk2 oligo antag inactive, HIV Rev-RRE inh inactive, LYP inh 2 inactive and PTPN22 act inactive.
CCOC(=O)C1=C(O)/C(=C/c2ccc(C)o2)SC1=NC(=O)c1ccccc1C was read as HIV Rev-RRE inh 69, LYP inh 2 inactive and PTPN22 act inactive.
Screening CC(C)c1cc(=O)oc2c3c4c(cc12)CCCN4CCC3 returned Pyk2 oligo antag inactive.
`CCOc1ccc(NS(=O)(=O)c2cc(OC)ccc2OC)cc1` gave Pyk2 oligo antag inactive, HIV Rev-RRE inh inactive, LYP inh 2 inactive and PTPN22 act inactive.
For CCOc1ccc(-c2cc(NC(=O)Cn3ncc4c3-c3ccccc3OC4)on2)cc1OCC the results were HIV Rev-RRE inh inactive.
`CC(=O)Nc1ccccc1N(C)S(=O)(=O)c1ccc(C)cc1` gave Pyk2 oligo antag inactive, HIV Rev-RRE inh inactive, LYP inh 2 inactive and PTPN22 act inactive.
COc1ccc(C2C(C#N)=C(/N=C/N3CCN(C)CC3)OC3=C2C(=O)CC(C)(C)C3)cc1OC (configuration not stated) was read as Pyk2 oligo antag inactive, HIV Rev-RRE inh inactive, LYP inh 2 inactive and PTPN22 act inactive.
For O=C(Nc1cnc2ccccc2c1)C1COc2ccccc2O1 (configuration not stated) the results were Pyk2 oligo antag inactive, HIV Rev-RRE inh inactive, LYP inh 2 28 and PTPN22 act inactive.
Screening Oc1ccc(Nc2nc3ccccc3nc2Nc2ccc(O)cc2)cc1 returned Pyk2 oligo antag -4.4, HIV Rev-RRE inh inactive, LYP inh 2 inactive and PTPN22 act inactive.
`O=C(O)c1ccccc1-c1ccc(/C=c2\sc3nc4cc(Br)cnc4n3c2=O)o1` gave Pyk2 oligo antag inactive, HIV Rev-RRE inh 99[fluorescence artefact?], LYP inh 2 inactive and PTPN22 act inactive.
Screening COc1cccc(N=Nc2c(N)[nH]n3c(=O)cc(-c4ccccc4)nc23)c1 returned Pyk2 oligo antag -3.6, HIV Rev-RRE inh inactive, LYP inh 2 inactive and PTPN22 act inactive.
For Cc1ccc(C)c(N(C(=O)Cn2nnc(-c3cccs3)n2)C(C(=O)NC2CC2)c2ccc(C)o2)c1 (configuration not stated) the results were Pyk2 oligo antag -4.3, HIV Rev-RRE inh inactive, LYP inh 2 inactive and PTPN22 act inactive.
Screening COc1ccc(S(=O)(=O)Nc2ccc(S(=O)(=O)N3CCCCC3)cc2)cc1C returned Pyk2 oligo antag -3.3, HIV Rev-RRE inh inactive, LYP inh 2 inactive and PTPN22 act inactive.
`COc1ccc(/C=N/NC(=O)c2ccn[nH]2)cc1COc1ccc(F)cc1` gave Pyk2 oligo antag -3.2, HIV Rev-RRE inh inactive, LYP inh 2 inactive and PTPN22 act inactive.
`Cc1cccc2cc(-c3ccccc3)c(-c3ccccc3)c[n+]12` gave Pyk2 oligo antag inactive.
For COc1cc(S(=O)(=O)N2CCN(c3ccc(F)cc3)CC2)ccc1Cl the results were Pyk2 oligo antag -3.3, HIV Rev-RRE inh inactive, LYP inh 2 inactive and PTPN22 act inactive.
For CCC(=O)NC(c1ccc([N+](=O)[O-])cc1)c1c(O)ccc2ccccc12 (configuration not stated) the results were Pyk2 oligo antag -3.1, HIV Rev-RRE inh inactive, LYP inh 2 inactive and PTPN22 act inactive.
For COc1ccc(C2Oc3ccccc3C3=C2C(c2cccs2)n2ncnc2N3)cc1 (configuration not stated) the results were Pyk2 oligo antag -3.7, HIV Rev-RRE inh inactive, LYP inh 2 inactive and PTPN22 act inactive.
`Cc1ccc(CCNc2ccccc2C)cn1` gave Pyk2 oligo antag inactive, HIV Rev-RRE inh inactive, LYP inh 2 inactive and PTPN22 act inactive.
Screening CCOC(=O)C1=C(C)NC(C)=C(C(=O)OCC)C1c1ccc(O)cc1 returned Pyk2 oligo antag inactive, HIV Rev-RRE inh inactive, LYP inh 2 inactive and PTPN22 act inactive.
Screening Cc1cc(C)n(-c2ccc(C(=O)OCC(=O)c3ccc(Br)s3)cc2)n1 returned Pyk2 oligo antag inactive, HIV Rev-RRE inh inactive, LYP inh 2 inactive and PTPN22 act inactive.
Screening Cc1cccc(NS(=O)(=O)c2cc(C(=O)NCCC3=CCCCC3)ccc2Cl)c1 returned Pyk2 oligo antag inactive, HIV Rev-RRE inh inactive, LYP inh 2 inactive and PTPN22 act inactive.
For CCOC(=O)CSc1nc(NCc2ccco2)c2ccccc2n1 the results were Pyk2 oligo antag inactive, HIV Rev-RRE inh inactive, LYP inh 2 inactive and PTPN22 act inactive.
CCCc1nc2ccccc2c(C(=O)OCC(=O)Nc2cccc(S(=O)(=O)N3CCOCC3)c2)c1CC was read as Pyk2 oligo antag -4.6, HIV Rev-RRE inh inactive, LYP inh 2 inactive and PTPN22 act inactive.
Cc1nnc(-c2cnn(C)c2N)n1Cc1cccc(Cl)c1 was read as Pyk2 oligo antag inactive, HIV Rev-RRE inh inactive, LYP inh 2 inactive and PTPN22 act inactive.
CCCOc1ccc(-c2nnn(CC(=O)c3ccc4c(c3)OCCO4)n2)cc1 was read as Pyk2 oligo antag inactive, HIV Rev-RRE inh inactive, LYP inh 2 inactive and PTPN22 act inactive.
`COC(=O)C1C(=O)C2=C(CC1C)NC(C)=C(C(=O)OCCOc1ccccc1)C2c1ccc(C)o1` (configuration not stated) gave Pyk2 oligo antag -3.9, HIV Rev-RRE inh inactive, LYP inh 2 inactive and PTPN22 act inactive.
For CC12COC3(C(=O)Nc4cccnc4)CC1CCC32C (configuration not stated) the results were Pyk2 oligo antag inactive, HIV Rev-RRE inh 44, LYP inh 2 inactive and PTPN22 act inactive.
`Cc1nnc(NC(=O)c2ccccc2Br)s1` gave Pyk2 oligo antag inactive, HIV Rev-RRE inh inactive, LYP inh 2 inactive and PTPN22 act inactive.
Screening O=C(NC1CCCC1)C(c1cccs1)N(CC1CCCO1)C(=O)Cc1cccs1 (configuration not stated) returned Pyk2 oligo antag inactive, HIV Rev-RRE inh inactive, LYP inh 2 inactive and PTPN22 act inactive.
For COc1ccc(C2=NN(C(=O)c3cccc([N+](=O)[O-])c3)C(c3cccc([N+](=O)[O-])c3)C2)cc1 (configuration not stated) the results were Pyk2 oligo antag inactive, HIV Rev-RRE inh inactive, LYP inh 2 inactive and PTPN22 act inactive.
CCOc1ccc(C2C=C(c3ccc(C)cc3)Nc3ncnn32)cc1 (configuration not stated) was read as HIV Rev-RRE inh inactive, LYP inh 2 inactive and PTPN22 act inactive.
For Cc1cc(C(F)(F)F)c2sc(N)nc2n1 the results were Pyk2 oligo antag inactive, HIV Rev-RRE inh inactive, LYP inh 2 inactive and PTPN22 act inactive.

From PubChem BioAssay
